Data: ChEMBL document CHEMBL1145806, “Discovery and structural modification of inhibitors of methionine aminopeptidases from Escherichia coli and Saccharomyces cerevisiae” (J Med Chem, 2003)
In brackets after ≈: the same amount, converted by molar mass.

Columns and labels:
[1] = target: T1, Methionine aminopeptidase 1 (Saccharomyces cerevisiae S288c, UniProt Q01662); experiment: Inhibitory activity against type I methionine aminopeptidase from Saccharomyces cerevisiae
T1 sequence (Q01662 whole entry): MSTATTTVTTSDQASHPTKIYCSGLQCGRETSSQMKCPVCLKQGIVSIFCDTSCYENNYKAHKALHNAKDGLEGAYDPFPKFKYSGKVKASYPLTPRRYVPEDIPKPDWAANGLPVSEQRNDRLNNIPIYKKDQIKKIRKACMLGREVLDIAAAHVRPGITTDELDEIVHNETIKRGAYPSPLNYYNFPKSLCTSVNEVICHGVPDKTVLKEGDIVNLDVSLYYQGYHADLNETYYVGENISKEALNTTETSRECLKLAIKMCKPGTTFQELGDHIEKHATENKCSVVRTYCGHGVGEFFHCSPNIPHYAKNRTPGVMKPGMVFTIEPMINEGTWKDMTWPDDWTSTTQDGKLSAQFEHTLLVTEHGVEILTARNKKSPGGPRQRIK
In short: (§1)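 Co(II)-activated enzyme: preincubated 30 min in 25 mM HEPES pH 7.5, 150 mM KCl, 15 mM methionine, 500 μM CoCl2. Chromogenic assay in 50 mM MOPS pH 7.0 with 1 mM DTNB and 100 μM thiopeptolide Met-S-Gly-Phe-OH. Final enzyme was 150 nM for EcMetAP1 and 330 nM for ScMetAP1. Hydrolysis read at 412 nm for 60 s. IC50 from inhibitor dilutions, […].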

[2] = system: Escherichia coli; experiment: Selectivity of inhibitory activity of Methionine aminopeptidase 1 from Escherichia coli to Methionine aminopeptidase 1 from Saccharomyces cerevisiae
[3] = target: T2, Methionine aminopeptidase (Escherichia coli K-12, UniProt P0AE18); experiment: Inhibitory activity against Methionine aminopeptidase 1 from Escherichia coli; in short: as §1
T2 sequence (P0AE18 whole entry): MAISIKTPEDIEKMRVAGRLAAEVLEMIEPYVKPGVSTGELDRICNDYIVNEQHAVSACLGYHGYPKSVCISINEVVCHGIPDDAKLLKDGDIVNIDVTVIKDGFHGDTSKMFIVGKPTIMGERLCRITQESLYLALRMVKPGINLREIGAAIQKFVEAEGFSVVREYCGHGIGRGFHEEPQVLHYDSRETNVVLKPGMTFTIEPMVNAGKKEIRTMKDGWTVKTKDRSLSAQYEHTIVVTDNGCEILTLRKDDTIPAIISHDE

[4] = system: Escherichia coli; experiment: Antibacterial activity against enteropathogenic Escherichia coli ATCC 25922 was determined after 24 hr; format: functional; conditions: ATCC 25922, 24 h
[5] = system: Pseudomonas aeruginosa; experiment: Antibacterial activity against Pseudomonas aeruginosa ATCC 27853 was determined after 24 hr; format: functional; conditions: ATCC 27853, 24 h
[6] = system: Staphylococcus aureus; experiment: Antibacterial activity against Staphylococcus aureus ATCC 25923 was determined after 24 hr; format: functional; conditions: ATCC 25923, 24 h

O=C(Nc1nccs1)c1ncccc1NC(=O)C1CCCCC1
IC50 [1]: > 100000 nM | Ratio [2]: < 0.0087 | IC50 [3]: 870 nM

CCCCCC(=O)Nc1cccnc1C(=O)Nc1nccs1
IC50 [1]: 620 nM | Ratio [2]: 0.61 | IC50 [3]: 380 nM

CC(C)(C)C(=O)Nc1cccnc1C(=O)Nc1nccs1
IC50 [1]: 340 nM | Ratio [2]: 1.59 | IC50 [3]: 540 nM

CC(C)=CC(=O)Nc1cccnc1C(=O)Nc1nccs1
IC50 [1]: 770 nM | Ratio [2]: 0.29 | IC50 [3]: 220 nM

CCC(=O)Nc1cccnc1C(=O)Nc1nccs1
IC50 [1]: 350 nM | Ratio [2]: 0.74 | IC50 [3]: 260 nM

CC(C)=CCC(=O)Nc1cccnc1C(=O)Nc1nccs1
IC50 [1]: 140 nM | Ratio [2]: 1.71 | IC50 [3]: 240 nM

O=C(Cc1ccccc1)Nc1cccnc1C(=O)Nc1nccs1
IC50 [1]: 820 nM | Ratio [2]: 0.49 | IC50 [3]: 400 nM

O=C(Oc1cccnc1C(=O)Nc1nccs1)c1ccccc1[N+](=O)[O-]
IC50 [1]: > 100000 nM | Ratio [2]: < 0.021 | IC50 [3]: 2100 nM

O=C(Nc1nccs1)c1ncccc1O
IC50 [1]: 4860 nM | Ratio [2]: 0.38 | IC50 [3]: 1870 nM

CC(C)=CC(=O)Oc1cccnc1C(=O)Nc1nccs1
IC50 [1]: 490 nM | Ratio [2]: 5.3 | IC50 [3]: 2600 nM

CCC(=O)Oc1cccnc1C(=O)Nc1nccs1
MIC [4]: 250 µg/mL (≈ 902 µM) | IC50 [1]: 380 nM | Ratio [2]: 14 | MIC [5]: 500 µg/mL (≈ 1800 µM) | MIC [6]: 125 µg/mL (≈ 451 µM) | IC50 [3]: 5400 nM

O=C(Nc1cccnc1C(=O)Nc1nccs1)c1ccccc1F
MIC [4]: 250 µg/mL (≈ 730 µM) | IC50 [1]: > 100000 nM | Ratio [2]: < 0.0028 | MIC [5]: 250 µg/mL (≈ 730 µM) | MIC [6]: 15.6 µg/mL (≈ 45.6 µM) | IC50 [3]: 280 nM

C/C=C(\C)C(=O)Oc1cccnc1C(=O)Nc1nccs1
IC50 [1]: 390 nM | Ratio [2]: 11 | IC50 [3]: 4400 nM

O=C(Nc1cccnc1C(=O)Nc1nccs1)c1ccc(F)cc1
IC50 [1]: > 100000 nM | Ratio [2]: < 0.0136 | IC50 [3]: 1360 nM

O=C(Oc1cccnc1C(=O)Nc1nccs1)c1ccc(F)cc1
IC50 [1]: 62000 nM | Ratio [2]: 0.018 | IC50 [3]: 1100 nM

CC(C)(C)C(=O)Oc1cccnc1C(=O)Nc1nccs1
IC50 [1]: 780 nM | Ratio [2]: 0.87 | IC50 [3]: 680 nM

CC(=O)Oc1ccccc1C(=O)Oc1cccnc1C(=O)Nc1nccs1
IC50 [1]: 15000 nM | Ratio [2]: 0.11 | IC50 [3]: 1600 nM

COc1ccccc1C(=O)Oc1cccnc1C(=O)Nc1nccs1
IC50 [1]: 550 nM | Ratio [2]: 3.1 | IC50 [3]: 1700 nM

O=C(Oc1cccnc1C(=O)Nc1nccs1)c1cccc(F)c1
IC50 [1]: > 100000 nM | Ratio [2]: < 0.0095 | IC50 [3]: 950 nM

C=C(C)CC(=O)Nc1cccnc1C(=O)Nc1nccs1
IC50 [1]: 4670 nM | Ratio [2]: 0.032 | IC50 [3]: 150 nM

O=C(Oc1cccnc1C(=O)Nc1nccs1)c1ccccc1F
IC50 [1]: 16000 nM | Ratio [2]: 0.052 | IC50 [3]: 830 nM

O=C(Nc1cccnc1C(=O)Nc1nccs1)c1cccc(F)c1
IC50 [1]: > 100000 nM | Ratio [2]: < 0.0071 | IC50 [3]: 710 nM

CCCCCC(=O)Oc1cccnc1C(=O)Nc1nccs1
IC50 [1]: 1740 nM | Ratio [2]: 0.59 | IC50 [3]: 1020 nM

O=CNc1cccnc1C(=O)Nc1nccs1
MIC [4]: 125 µg/mL (≈ 503 µM) | IC50 [1]: 320 nM | Ratio [2]: 1 | MIC [5]: 500 µg/mL (≈ 2010 µM) | MIC [6]: 62.5 µg/mL (≈ 252 µM) | IC50 [3]: 330 nM

C/C=C(\C)C(=O)Nc1cccnc1C(=O)Nc1nccs1
IC50 [1]: 10900 nM | Ratio [2]: 0.026 | IC50 [3]: 280 nM

O=C(Oc1cccnc1C(=O)Nc1nccs1)c1cccc([N+](=O)[O-])c1
IC50 [1]: > 100000 nM | Ratio [2]: < 0.006 | IC50 [3]: 600 nM

CC(C)(C)OC(=O)Nc1cccnc1C(=O)Nc1nccs1
IC50 [1]: 3350 nM | Ratio [2]: 0.054 | IC50 [3]: 180 nM

CC(C)COC(=O)Nc1cccnc1C(=O)Nc1nccs1
IC50 [1]: 53700 nM | Ratio [2]: 0.036 | IC50 [3]: 1920 nM

COc1cccc(C(=O)Oc2cccnc2C(=O)Nc2nccs2)c1[N+](=O)[O-]
IC50 [1]: 3020 nM | Ratio [2]: 0.56 | IC50 [3]: 1700 nM

O=C(Oc1cccnc1C(=O)Nc1nccs1)c1ccc(F)c(Br)c1
IC50 [1]: 3400 nM | Ratio [2]: 0.74 | IC50 [3]: 2500 nM

Nc1cccnc1C(=O)Nc1nccs1
IC50 [1]: 32800 nM | Ratio [2]: 0.052 | IC50 [3]: 1700 nM

O=C(Nc1nccs1)c1ccccn1
MIC [4]: 12.5 µg/mL (≈ 60.9 µM) | IC50 [1]: 7000 nM | Ratio [2]: 0.71 | MIC [5]: 250 µg/mL (≈ 1220 µM) | MIC [6]: 2 µg/mL (≈ 9.74 µM) | IC50 [3]: 5000 nM

CO[C@@H]1[C@H](OC(=O)/C=C/C=C/C=C/C=C/C(=O)O)CC[C@]2(CO2)[C@H]1[C@@]1(C)O[C@@H]1CC=C(C)C [FUMAGILLIN]
IC50 [1]: > 100000 nM | IC50 [3]: > 100000 nM

CCCC[C@@H](N)[C@H](O)C(=O)N[C@@H](C)C(=O)N[C@@H](CC(C)C)C(=O)OC
IC50 [1]: 95100 nM | IC50 [3]: 22900 nM

O=C(Oc1cccnc1C(=O)Nc1nccs1)c1ccccc1
IC50 [1]: 1030 nM | Ratio [2]: 1.2 | IC50 [3]: 1220 nM

O=C(Oc1cccnc1C(=O)Nc1nccs1)c1ccccc1I
IC50 [1]: 890 nM | Ratio [2]: 1.5 | IC50 [3]: 1300 nM

COc1ccccc1/C=C/C(=O)Oc1cccnc1C(=O)Nc1nccs1
IC50 [1]: 9900 nM | Ratio [2]: 0.21 | IC50 [3]: 2100 nM

O=C(Nc1nccs1)c1ncccc1OC(=O)C1CCCCC1
IC50 [1]: 320 nM | Ratio [2]: 7.5 | IC50 [3]: 2390 nM

O=C(Nc1nccs1)c1ncccc1NC(=O)C(F)(F)F
IC50 [1]: 4920 nM | Ratio [2]: 0.069 | IC50 [3]: 340 nM

CC(C)=CCCC(=O)Nc1cccnc1C(=O)Nc1nccs1
IC50 [1]: 310 nM | Ratio [2]: 2 | IC50 [3]: 610 nM

O=C(Cc1ccccc1)Oc1cccnc1C(=O)Nc1nccs1
IC50 [1]: 200 nM | Ratio [2]: 2.7 | IC50 [3]: 540 nM

O=C(Nc1cccnc1C(=O)Nc1nccs1)c1ccccc1
IC50 [1]: > 100000 nM | Ratio [2]: < 0.0089 | IC50 [3]: 890 nM

C=CCC(=O)Nc1cccnc1C(=O)Nc1nccs1
MIC [4]: 125 µg/mL (≈ 434 µM) | IC50 [1]: 380 nM | Ratio [2]: 0.34 | MIC [5]: 500 µg/mL (≈ 1730 µM) | MIC [6]: 62.5 µg/mL (≈ 217 µM) | IC50 [3]: 130 nM
